High-throughput results deposited in PubChem by several laboratories.
Mdm2-MdmX inh = human Mdm2/MdmX binding inhibition. O15151+Q00987. SaOS-2 split-luciferase Mdm2/MdmX complementation, luminescence. inhibition, % at 8 µM. 330,000 tested, 3% active. AID 485346;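 active = inhibition of at least 50% at 8 µM in the primary screen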
Target sequence (O15151 whole entry, looked up): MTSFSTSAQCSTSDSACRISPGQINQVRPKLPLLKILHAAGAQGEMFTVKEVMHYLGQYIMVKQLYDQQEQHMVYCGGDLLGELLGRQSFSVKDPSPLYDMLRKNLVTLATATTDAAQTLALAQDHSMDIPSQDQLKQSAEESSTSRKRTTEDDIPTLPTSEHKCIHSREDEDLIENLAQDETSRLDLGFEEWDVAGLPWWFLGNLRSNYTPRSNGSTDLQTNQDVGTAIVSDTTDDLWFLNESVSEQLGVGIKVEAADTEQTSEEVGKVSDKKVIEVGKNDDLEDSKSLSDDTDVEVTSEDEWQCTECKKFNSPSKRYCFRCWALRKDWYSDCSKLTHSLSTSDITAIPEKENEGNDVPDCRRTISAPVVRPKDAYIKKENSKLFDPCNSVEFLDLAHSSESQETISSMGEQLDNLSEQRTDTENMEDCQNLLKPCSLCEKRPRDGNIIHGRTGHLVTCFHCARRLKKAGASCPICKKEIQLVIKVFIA
Target sequence (Q00987 whole entry, looked up): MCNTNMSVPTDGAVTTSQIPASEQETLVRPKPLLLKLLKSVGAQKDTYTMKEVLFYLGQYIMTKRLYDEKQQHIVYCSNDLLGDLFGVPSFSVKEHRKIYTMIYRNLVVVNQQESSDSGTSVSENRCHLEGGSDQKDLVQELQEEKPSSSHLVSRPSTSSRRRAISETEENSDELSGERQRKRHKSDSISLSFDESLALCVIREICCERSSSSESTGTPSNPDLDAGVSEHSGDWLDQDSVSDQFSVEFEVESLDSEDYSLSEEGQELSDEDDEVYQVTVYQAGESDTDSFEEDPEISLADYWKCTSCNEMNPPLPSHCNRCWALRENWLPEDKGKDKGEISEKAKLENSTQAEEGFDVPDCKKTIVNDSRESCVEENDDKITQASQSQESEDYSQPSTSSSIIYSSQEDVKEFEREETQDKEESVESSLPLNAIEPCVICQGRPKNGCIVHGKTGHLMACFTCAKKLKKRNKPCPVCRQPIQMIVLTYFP
CSC inhib = blocks cancer stem cells; cancer stem cell-like cells viability, luminescence; inhibition, % at 7.5 µM; 300,000 tested, 1.1% active; in the data active = inhibition above about 75%; tested in HMLE shEcad cells
aSyn UTR inh = MLPCN primary screen, SNCA 5' untranslated region; 300,000 tested, 0.82% active; inhibition, % (tested at 7.5 µM); AID 1813; alpha-synuclein 5'UTR reporter, inhibitor activity; in the data active = inhibition above about 60%;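 note: H4 neuroglioblastoma cells stably carrying SNCA 5'UTR luciferase fusion; 0% = DMSO wells and 100% = positive control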
T cruzi inh = blocks replication of Trypanosoma cruzi | T. cruzi beta-gal in NIH3T3, luminescence, 90 h | 300,000 tested, 1.4% active | inhibition, % (concentration not given with the values);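 active = mean inhibition across valid replicates above about 55%, limit read from the data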;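 note: signal also drops with host cell toxicity which is not excluded here; 0% = plate median of DMSO wells and 100% = zero luminescence signal; higher percent means less beta-gal luminescence so fewer parasites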
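System – NIH/3T3 host cells with β-galactosidase reporter T. cruzi · Doses – single 50 nL compound addition per well in DMSO · Reagent – 5000 T. cruzi trypomastigotes/well · Medium – Low-serum DMEM with 2% FBS · Timing – ≥90 h infection period, 3 h prior cell attachment · Evaluation – parasite load inhibition, % · Technique – GalScreen luminescence, 60 min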
SKKanGAS inh = blocks kanamycin growth of S. pyogenes SKKanGAS strain. BacTiter-Glo, 6 h. inhibition, % at 7.5 µM. 300,000 tested, 1.3% active. AID 1662;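 active = mean replicate score, as percent of positive control median, at least 50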;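 note: strain carries kanamycin resistance gene driven by streptokinase promoter and grows in 40 µg/ml kanamycin; loss of luminescence reflects streptokinase promoter inhibition or plain growth inhibition; 0% = median of DMSO wells and 100% = positive control at its reference dose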
Mdm2-MdmX conf = human Mdm2/MdmX binding inhibition, confirmed; shares compounds with Mdm2-MdmX inh; 10,000 tested, 55% active; luminescent assay; AID 489028; inhibition, % at 8 µM; in the data active = inhibition above about 40%
Full FLuc ctr = counter-screen for Mdm2/MdmX inhibitors: full-length luciferase | 6,200 tested, 77% active | inhibition, % at 8 µM | shares compounds with Mdm2-MdmX inh | SaOS-2 full-length luciferase counterscreen, luminescence;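 active = mean inhibition at 8 µM reaching about 37%, which flags the compound as non-specific, limit read from the data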;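 note: p53-null SaOS-2 cells with luciferase driven by a doxycycline-inducible promoter; compound on cells about two nights before reading with doxycycline added after day one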
An asterisk follows results filed as active; . = no result given. An excerpt weighted towards active compounds, which were near 5.4% of everything screened.

SMILES | Mdm2-MdmX inh | CSC inhib | aSyn UTR inh | T cruzi inh | SKKanGAS inh | Mdm2-MdmX conf | others
OCCNc1nc(Nc2cccc(O)c2)nc2ccccc12 | 20 | -6 | -6 | 3 | 9 | .
C[C@H](CO)N1C[C@H](C)[C@@H](CN(C)C(=O)Nc2ccc(C(F)(F)F)cc2)Oc2c(NS(=O)(=O)c3ccc(F)cc3)cccc2C1=O | 15 | . | . | . | . | .
N=c1c2c(-c3ccccc3)c(-c3ccccc3)n(Cc3ccco3)c2ncn1CCN1CCOCC1 | 55* | -4 | -14 | 67* | 1 | 33
Cc1cc(NC(=O)c2sccc2C)n(-c2nc3ccccc3[nH]2)n1 | 59* | -1 | 26 | 39 | 63* | 26
Cc1ccc2c(c1)C(=O)C(=O)N2c1ccc(Cl)cc1 | 22 | -3 | . | . | . | .
CCOc1cc(S(=O)(=O)N(CC)CC)c(OCC)cc1-n1cnnn1 | -7 | . | 0 | 10 | 4 | .
COCCCNC(=S)N1CCN(C(c2ccccc2)c2ccccc2)CC1 | 11 | 1 | 14 | -16 | 0 | .
COc1ccc2oc(=Nc3ccccc3)c(-c3nc4ccccc4[nH]3)cc2c1 | 88* | 38 | -51 | -3 | 7 | -84
O=C(C1CCC(=O)N(C2CC2)C1)N1CCC(Oc2cccc(F)c2)CC1 (stereo unspecified) | 46 | -13 | -4 | -6 | 1 | .
COc1ccc(C(=O)O/N=C(\N)c2ccc(OC)c(OC)c2)c(OC)c1 | 75* | -9 | -96 | 12 | 0 | 34
OCC1(Cc2cccc(F)c2)CCN(Cc2cccc3nccnc23)CC1 | 1 | 0 | 7 | 7 | 10 | .
O=C(CCc1c[nH]c2ccccc12)N1CCN(S(=O)(=O)c2ccc(F)cc2)CC1 | -2 | . | . | . | . | .
Cc1ccc(/C=C/C(O)=C2/C(=O)N(C)C3(C)CC2c2ccccc2O3)cc1 (stereo unspecified) | 83* | 52 | -36 | 34 | 4 | 42* | Full FLuc ctr=30
COc1ccc(-c2cnc(N)nc2-c2ccc(OC)cc2O)cc1 | 58* | 18 | 3 | 23 | -7 | 18
CCOC(=O)c1ccc(N2C(=O)C3C(/C=C/c4ccccc4)OC4(C(=O)c5ccccc5C4=O)C3C2=O)cc1 (stereo unspecified) | -49 | 22 | -3 | -11 | 13 | .
COc1ccc(-c2ccc(=O)n(CC(=O)Nc3cccc(O)c3)n2)cc1OC | 55* | -7 | 30 | 3 | . | 55* | Full FLuc ctr=108*
Nc1c(C(=O)c2ccccc2O)cnn1-c1ccc(S(=O)(=O)N2CCOCC2)cc1[N+](=O)[O-] | 70* | -8 | 2 | 13 | -13 | 15
COCCSc1ccccc1C(=O)N1CCc2ccccc2C1 | 12 | -15 | -18 | 8 | 0 | .
CCN1CCN(C2=C(NS(=O)(=O)c3ccc(NC(C)=O)cc3)C(=O)c3ccccc3C2=O)CC1 | 47 | 12 | -3 | 0 | -10 | .
Cc1cc2oc(=O)cc(-c3ccccc3)c2c(C)c1-c1ccc(C#N)cc1 | -2 | . | . | . | . | .
Cc1cccn2c(=O)c(/C=C(\C#N)C(=O)NCc3ccccc3)c(N3CCC(C(N)=O)CC3)nc12 | 64* | -15 | -7 | -6 | 0 | 1
CCCC(=O)Nc1nc(C)c(-c2csc(Nc3ccc(Cl)cc3)n2)s1 | 49 | 64 | 16 | 33 | 25 | .
COc1ccc(NC(C)C(=O)N/N=C/c2ccc([N+](=O)[O-])s2)cc1 (stereo unspecified) | 19 | 2 | -19 | 65* | 6 | .
NC(=O)C(C(=O)/C=C/c1ccc(Cl)cc1)=C1SCCS1 | 92* | 43 | -114 | 16 | -4 | 82* | Full FLuc ctr=49*
Oc1ccccc1/C=N/Nc1nccnc1Cl | 71* | 88* | 88* | 27 | 19 | 65* | Full FLuc ctr=31
SMILES | Mdm2-MdmX inh | CSC inhib | aSyn UTR inh | T cruzi inh | SKKanGAS inh | Mdm2-MdmX conf | others
CC1CCN(C(=O)c2ccc(NC3=C(Cl)C(=O)N(Cc4ccccc4)C3=O)cc2)CC1 | 58* | . | . | . | . | 38
CCN(CC)CCNC(=O)c1ccc(NC(=O)c2cc(-c3ccco3)nc3ccccc23)cc1 | 55* | -6 | 24 | 23 | -2 | 22
Cc1cccc(-n2ncc3c2CCCC3NC(=O)C2=CC(=O)CC(C)(C)O2)c1C (stereo unspecified) | 6 | -2 | -7 | 3 | 36 | .
COCCCNc1c2c3c(cccc3[nH]c1=O)C(=O)c1ccccc1-2 | 57* | 53 | . | . | . | 58* | Full FLuc ctr=86*
O=C(NCC1CCCCC1)C1(CC2CC(c3ccc(Cl)cc3)=NO2)CCNCC1 (stereo unspecified) | 67* | 10 | -44 | 13 | 3 | 26
CCOC(=O)N1CCN(Cc2ccccn2)CC1 | -19 | -13 | -12 | -8 | -11 | .
NNC(=O)[C@@H]1C[C@@H]1c1ccccc1 | 12 | -10 | 3 | 1 | 9 | .
O=C(Nc1nc2ccccc2s1)c1cc(-c2ccco2)nc2ccccc12 | 66* | . | 11 | 7 | 36 | 45* | Full FLuc ctr=55*
C=CCNc1nc(NCc2ccccc2)c(C#N)c2c1CN(C)CC2 | 74* | -11 | 49 | 52 | -1 | 52* | Full FLuc ctr=61*
Cc1ccc2oc(Nc3nc(-c4ccccc4)cc(=O)[nH]3)nc2c1 | 97* | . | -45 | 75* | -15 | 21
COC(=O)c1c(C)n(-c2ccccc2)c2ccc(O)cc12 | 27 | 13 | 29 | 14 | -1 | .
C#CCn1c(S(=O)(=O)Cc2ccc(C)cc2)nc(-c2ccccc2)c1-c1ccccc1 | 95* | 26 | -1 | 47 | -5 | 81* | Full FLuc ctr=55*
CN(C)C1=NCCN1CCCCc1ccccc1 | 25 | -3 | . | . | . | .
CCCS(=O)(=O)N1CCCC(C(=O)N2CCCCC2)C1 (stereo unspecified) | 7 | . | -3 | 3 | -1 | .
Cc1cccc(C(=O)O/N=C(\N)c2ccccn2)c1 | 65* | -5 | 70* | -6 | 2 | 63* | Full FLuc ctr=100*
CCOC(=O)c1sc2nc(C)nc(Nc3ccccc3)c2c1C | 14 | -7 | -24 | 10 | -1 | .
COc1ccc2c(c1)C1(Nc3ccccc3-c3nc4ccccc4n31)C(=O)N2 (stereo unspecified) | 36 | -11 | 8 | -1 | 2 | .
O=C(N/N=C/c1cc(Br)ccc1O)c1ccccc1Cl | 66* | 20 | 67* | -19 | 68* | 69* | Full FLuc ctr=35
COc1ccc(-n2nc(C(=O)NCC(=O)Nc3cc(OC)c(OC)c(OC)c3)c3ccccc3c2=O)cc1OC | 70* | 20 | 12 | -6 | 12 | 67* | Full FLuc ctr=68*
CCN(CC)S(=O)(=O)c1ccc(NC(=O)Nc2cccc(C(F)(F)F)c2)cc1 | 94* | 83* | 39 | 76* | 25 | 87* | Full FLuc ctr=35
COc1ccc(CCn2c(C)cc(C(=O)CCl)c2C)cc1OC | 74* | 47 | 6 | 47 | -13 | 27
CC[C@]1(C(=O)OC)[C@H]2C(=O)N(Cc3ccccc3)C(=O)[C@H]2[C@H]2CN(C)C(=NCc3ccccc3)N21 | 1 | . | . | . | . | .
